Results: ChEMBL document CHEMBL2406966, “Structure and Property Based Design of Pyrazolo[1,5-a]pyrimidine Inhibitors of CK2 Kinase with Activity in Vivo” (ACS Med Chem Lett, 2013)
Values after ≈ are worked out from the molar mass of the structure shown. Active and inactive are the calls of the source. The calls are words filed in the database; no cut-off is given here.

Test system: HCT-116
Experiment: Growth inhibition of human HCT116 cells after 72 hrs by Alamar blue assay
Format: functional
Conditions: HCT-116, 72 h

Row | Structure (SMILES) | GI50 [µM]
1 | CC(=O)Nc1cc(Nc2cc(NC3CCC3)n3ncc(C#N)c3n2)c(F)cc1C | 0.41
2 | CC(=O)Nc1cc(Nc2cc(Nc3ccn(CCN4CCOCC4)n3)n3ncc(C#N)c3n2)ccc1C | 0.97
3 | CC(=O)Nc1cc(Nc2cc(Nc3cn(CCO)cn3)n3ncc(C#N)c3n2)ccc1C | 0.04
4 | CC(=O)Nc1cc(Nc2cc(Nc3cn(CCN4CCOCC4)cn3)n3ncc(C#N)c3n2)ccc1C | 0.67
5 | CC(=O)Nc1cc(Nc2cc(NC3CC3)n3ncc(C#N)c3n2)c(F)cc1C | 0.057
6 | CC(=O)Nc1cc(Nc2cc(NC3COC3)n3ncc(C#N)c3n2)ccc1Cl | 0.97

Further compounds by falling GI50, results first:

Row | GI50 [µM] | Structure (SMILES)
7 | 0.65 | CC(=O)Nc1cc(Nc2cc(Nc3cn(CCN4CCCC4)cn3)n3ncc(C#N)c3n2)ccc1C
8 | 0.61 | CC(=O)Nc1cc(Nc2cc(NC3COC3)n3ncc(C#N)c3n2)c(F)cc1C
9 | 0.28 | CC(=O)Nc1cc(Nc2cc(NC3COC3)n3ncc(C#N)c3n2)ccc1C
10 | 0.08 | CC(=O)Nc1cc(Nc2cc(Nc3ccn(CCO)n3)n3ncc(C#N)c3n2)ccc1C
11 | 0.021 | CC(=O)Nc1cc(Nc2cc(NC3CC3)n3ncc(C#N)c3n2)ccc1C1CC1
12 | 0.012 | CC(=O)Nc1cc(Nc2cc(NC3CC3)n3ncc(C#N)c3n2)c(F)cc1C1CC1

Test system: Mus musculus
Experiment: In vivo inhibition of CK2 in human DLD2 cells xenografted in mouse assessed as inhibition of AKT phosphorylation at Ser129 at 12.5 mg/kg, po measured at 3 to 24 hrs by Western blot analysis
Format: functional, organism-based
Parameters: dose 12.5 mg/kg
Conditions: not given
Procedure, shortened: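 Mice bearing DLD-1 xenografts overexpressing AKT1 received a single oral dose (10 or 12.5 mg/kg). Tumour cell lysates were taken at 3, 8 and 24 h post-dose and probed for pAKT S129 by Western blot.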

Row | Structure (SMILES) | inhibition
13 | CC(=O)Nc1cc(Nc2cc(NC3CC3)n3ncc(C#N)c3n2)c(F)cc1C | Active

Biological target: Casein kinase II subunit alpha (Homo sapiens, UniProt P68400)
Sequence (P68400 whole entry): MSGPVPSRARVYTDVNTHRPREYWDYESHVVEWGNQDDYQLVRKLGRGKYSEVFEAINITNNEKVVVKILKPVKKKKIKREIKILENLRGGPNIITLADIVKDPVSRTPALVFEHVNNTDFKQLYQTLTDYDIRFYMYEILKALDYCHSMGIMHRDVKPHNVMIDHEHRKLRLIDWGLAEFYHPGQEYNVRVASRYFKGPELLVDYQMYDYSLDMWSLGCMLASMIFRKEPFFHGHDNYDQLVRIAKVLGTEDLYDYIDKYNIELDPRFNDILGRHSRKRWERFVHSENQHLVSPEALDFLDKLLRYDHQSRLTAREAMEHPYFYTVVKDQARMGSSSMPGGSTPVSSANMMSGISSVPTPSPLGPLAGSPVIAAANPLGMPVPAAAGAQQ
Experiment: Inhibition of N-terminal His6X-tagged recombinant human full length casein kinase-2alpha expressed in SF21 cells using BODIPY-FL-RRRDDDSDDD-CONH2 as substrate preincubated for 20 mins measured after 90 mins by mobility shift assay
Conditions: not given

Row | Structure (SMILES) | IC50 [µM]
14 | CC(=O)Nc1cc(Nc2cc(NC3CCC3)n3ncc(C#N)c3n2)c(F)cc1C | < 0.003
15 | CC(=O)Nc1cc(Nc2cc(Nc3ccn(CCN4CCOCC4)n3)n3ncc(C#N)c3n2)ccc1C | < 0.003
16 | CC(=O)Nc1cc(Nc2cc(Nc3cn(CCO)cn3)n3ncc(C#N)c3n2)ccc1C | < 0.003
17 | CC(=O)Nc1cc(Nc2cc(Nc3cn(CCN4CCOCC4)cn3)n3ncc(C#N)c3n2)ccc1C | < 0.003
18 | CC(=O)Nc1cc(Nc2cc(NC3CC3)n3ncc(C#N)c3n2)c(F)cc1C | < 0.003
19 | CC(=O)Nc1cc(Nc2cc(NC3COC3)n3ncc(C#N)c3n2)ccc1Cl | < 0.003

The remaining lines, values ahead:

Row | IC50 [µM] | Structure (SMILES)
20 | < 0.003 | CC(=O)Nc1cc(Nc2cc(Nc3cn(CCN4CCCC4)cn3)n3ncc(C#N)c3n2)ccc1C
21 | < 0.003 | CC(=O)Nc1cc(Nc2cc(NC3COC3)n3ncc(C#N)c3n2)c(F)cc1C
22 | < 0.003 | CC(=O)Nc1cc(Nc2cc(NC3COC3)n3ncc(C#N)c3n2)ccc1C
23 | < 0.003 | CC(=O)Nc1cc(Nc2cc(Nc3ccn(CCO)n3)n3ncc(C#N)c3n2)ccc1C
24 | < 0.003 | CC(=O)Nc1cc(Nc2cc(NC3CC3)n3ncc(C#N)c3n2)ccc1C1CC1
25 | < 0.003 | CC(=O)Nc1cc(Nc2cc(NC3CC3)n3ncc(C#N)c3n2)c(F)cc1C1CC1

Test system: not listed separately
Experiment: cells
Conditions: Homo sapiens, HCT-116

Row | Structure (SMILES) | IC50 [µM]
26 | CC(=O)Nc1cc(Nc2cc(NC3CCC3)n3ncc(C#N)c3n2)c(F)cc1C | 0.008
27 | CC(=O)Nc1cc(Nc2cc(NC3CC3)n3ncc(C#N)c3n2)c(F)cc1C | 0.002

Further lines, results first:

Row | IC50 [µM] | Structure (SMILES)
28 | 0.021 | CC(=O)Nc1cc(Nc2cc(NC3COC3)n3ncc(C#N)c3n2)c(F)cc1C
29 | 0.028 | CC(=O)Nc1cc(Nc2cc(NC3COC3)n3ncc(C#N)c3n2)ccc1C
30 | 0.003 | CC(=O)Nc1cc(Nc2cc(NC3CC3)n3ncc(C#N)c3n2)ccc1C1CC1
31 | 0.002 | CC(=O)Nc1cc(Nc2cc(NC3CC3)n3ncc(C#N)c3n2)c(F)cc1C1CC1

Test system: not listed separately
Experiment: physchem
Conditions: octanol/water, pH 7.4

Row | Structure (SMILES) | logD at 5 h
32 | CC(=O)Nc1cc(Nc2cc(NC3CCC3)n3ncc(C#N)c3n2)c(F)cc1C | 3
33 | CC(=O)Nc1cc(Nc2cc(Nc3ccn(CCN4CCOCC4)n3)n3ncc(C#N)c3n2)ccc1C | 1.3
34 | CC(=O)Nc1cc(Nc2cc(Nc3cn(CCO)cn3)n3ncc(C#N)c3n2)ccc1C | 1.6
35 | CC(=O)Nc1cc(Nc2cc(Nc3cn(CCN4CCOCC4)cn3)n3ncc(C#N)c3n2)ccc1C | 1.4
36 | CC(=O)Nc1cc(Nc2cc(NC3CC3)n3ncc(C#N)c3n2)c(F)cc1C | 2.3
37 | CC(=O)Nc1cc(Nc2cc(NC3COC3)n3ncc(C#N)c3n2)ccc1Cl | 2.2

The remaining lines, values ahead:

Row | logD at 5 h | Structure (SMILES)
38 | 1.7 | CC(=O)Nc1cc(Nc2cc(Nc3cn(CCN4CCCC4)cn3)n3ncc(C#N)c3n2)ccc1C
39 | 1.5 | CC(=O)Nc1cc(Nc2cc(NC3COC3)n3ncc(C#N)c3n2)c(F)cc1C
40 | 1.6 | CC(=O)Nc1cc(Nc2cc(NC3COC3)n3ncc(C#N)c3n2)ccc1C
41 | 1.8 | CC(=O)Nc1cc(Nc2cc(Nc3ccn(CCO)n3)n3ncc(C#N)c3n2)ccc1C
42 | 3.1 | CC(=O)Nc1cc(Nc2cc(NC3CC3)n3ncc(C#N)c3n2)ccc1C1CC1
43 | 2.8 | CC(=O)Nc1cc(Nc2cc(NC3CC3)n3ncc(C#N)c3n2)c(F)cc1C1CC1

Biological target: Voltage-gated inwardly rectifying potassium channel KCNH2 (Homo sapiens, UniProt Q12809)
Sequence (Q12809 whole entry): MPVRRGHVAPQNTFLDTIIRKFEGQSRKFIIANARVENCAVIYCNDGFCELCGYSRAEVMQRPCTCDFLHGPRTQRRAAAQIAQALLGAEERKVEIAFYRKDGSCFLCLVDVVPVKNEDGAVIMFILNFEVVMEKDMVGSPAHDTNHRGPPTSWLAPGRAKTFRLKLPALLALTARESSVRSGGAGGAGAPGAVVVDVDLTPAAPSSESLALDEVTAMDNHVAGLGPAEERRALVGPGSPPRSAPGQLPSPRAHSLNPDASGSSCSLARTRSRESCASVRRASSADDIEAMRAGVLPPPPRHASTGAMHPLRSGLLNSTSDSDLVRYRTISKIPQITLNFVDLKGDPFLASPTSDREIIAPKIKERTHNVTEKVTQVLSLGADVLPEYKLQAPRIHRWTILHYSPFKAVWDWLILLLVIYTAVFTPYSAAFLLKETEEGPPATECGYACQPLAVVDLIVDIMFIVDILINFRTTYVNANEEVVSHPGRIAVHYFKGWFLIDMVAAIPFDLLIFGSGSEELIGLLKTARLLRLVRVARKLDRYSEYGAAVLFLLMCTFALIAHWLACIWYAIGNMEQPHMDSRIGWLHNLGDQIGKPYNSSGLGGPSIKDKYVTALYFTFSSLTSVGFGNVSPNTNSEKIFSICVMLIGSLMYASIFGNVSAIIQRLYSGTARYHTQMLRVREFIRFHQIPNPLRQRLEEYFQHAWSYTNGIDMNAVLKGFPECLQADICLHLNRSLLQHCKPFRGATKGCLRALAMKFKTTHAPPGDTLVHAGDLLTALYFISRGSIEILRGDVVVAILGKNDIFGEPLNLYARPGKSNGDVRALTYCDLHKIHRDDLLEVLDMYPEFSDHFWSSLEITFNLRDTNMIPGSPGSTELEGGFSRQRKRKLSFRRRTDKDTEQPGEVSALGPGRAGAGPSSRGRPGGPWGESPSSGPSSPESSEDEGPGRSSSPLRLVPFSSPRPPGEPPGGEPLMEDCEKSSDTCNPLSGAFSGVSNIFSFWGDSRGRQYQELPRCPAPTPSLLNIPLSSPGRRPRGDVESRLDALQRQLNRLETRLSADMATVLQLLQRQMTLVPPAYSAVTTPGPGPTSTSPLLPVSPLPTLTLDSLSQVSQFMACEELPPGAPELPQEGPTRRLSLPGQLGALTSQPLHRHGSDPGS
Experiment: Binding affinity to human ERG expressed in CHO cells by IonWorks assay
Conditions: not given

Row | Structure (SMILES) | IC50 [µM]
44 | CC(=O)Nc1cc(Nc2cc(NC3COC3)n3ncc(C#N)c3n2)ccc1C | > 33
45 | CC(=O)Nc1cc(Nc2cc(NC3CCC3)n3ncc(C#N)c3n2)c(F)cc1C | 16
46 | CC(=O)Nc1cc(Nc2cc(NC3CC3)n3ncc(C#N)c3n2)ccc1C1CC1 | 19
47 | CC(=O)Nc1cc(Nc2cc(NC3CC3)n3ncc(C#N)c3n2)c(F)cc1C | 16
48 | CC(=O)Nc1cc(Nc2cc(NC3COC3)n3ncc(C#N)c3n2)c(F)cc1C | > 33

Test system: not listed separately
Experiment: Aqueous solubility of the compound in phosphate buffer at pH 7.4 after 24 hrs
Format: physicochemical
Conditions: not given

Row | Structure (SMILES) | solubility at 24 h [µM]
49 | CC(=O)Nc1cc(Nc2cc(NC3CCC3)n3ncc(C#N)c3n2)c(F)cc1C | 5 (≈ 1.97 µg/mL)
50 | CC(=O)Nc1cc(Nc2cc(Nc3ccn(CCN4CCOCC4)n3)n3ncc(C#N)c3n2)ccc1C | 10 (≈ 5.01 µg/mL)
51 | CC(=O)Nc1cc(Nc2cc(Nc3cn(CCO)cn3)n3ncc(C#N)c3n2)ccc1C | 83 (≈ 35.8 µg/mL)
52 | CC(=O)Nc1cc(Nc2cc(Nc3cn(CCN4CCOCC4)cn3)n3ncc(C#N)c3n2)ccc1C | 120 (≈ 60.1 µg/mL)
53 | CC(=O)Nc1cc(Nc2cc(NC3CC3)n3ncc(C#N)c3n2)c(F)cc1C | 5 (≈ 1.9 µg/mL)
54 | CC(=O)Nc1cc(Nc2cc(NC3COC3)n3ncc(C#N)c3n2)ccc1Cl | 23 (≈ 9.15 µg/mL)

More lines, now with the values ahead:

Row | solubility at 24 h [µM] | Structure (SMILES)
55 | 110 (≈ 53.3 µg/mL) | CC(=O)Nc1cc(Nc2cc(Nc3cn(CCN4CCCC4)cn3)n3ncc(C#N)c3n2)ccc1C
56 | 22 (≈ 8.7 µg/mL) | CC(=O)Nc1cc(Nc2cc(NC3COC3)n3ncc(C#N)c3n2)c(F)cc1C
57 | 13 (≈ 4.91 µg/mL) | CC(=O)Nc1cc(Nc2cc(NC3COC3)n3ncc(C#N)c3n2)ccc1C
58 | 22 (≈ 9.49 µg/mL) | CC(=O)Nc1cc(Nc2cc(Nc3ccn(CCO)n3)n3ncc(C#N)c3n2)ccc1C
59 | < 1 | CC(=O)Nc1cc(Nc2cc(NC3CC3)n3ncc(C#N)c3n2)ccc1C1CC1
60 | 7 (≈ 2.84 µg/mL) | CC(=O)Nc1cc(Nc2cc(NC3CC3)n3ncc(C#N)c3n2)c(F)cc1C1CC1

Test system: not listed separately
Experiment: Intrinsic clearance in rat liver microsomes
Format: ADME, Microsome
Conditions: read-out: CLH
Procedure, shortened: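 Incubation with rat liver microsomes; intrinsic clearance reported in μL/min/mg.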

Row | Structure (SMILES) | microsomal CLint [µL/min/mg]
61 | CC(=O)Nc1cc(Nc2cc(NC3CCC3)n3ncc(C#N)c3n2)c(F)cc1C | 31
62 | CC(=O)Nc1cc(Nc2cc(Nc3ccn(CCN4CCOCC4)n3)n3ncc(C#N)c3n2)ccc1C | 31
63 | CC(=O)Nc1cc(Nc2cc(Nc3cn(CCO)cn3)n3ncc(C#N)c3n2)ccc1C | 43
64 | CC(=O)Nc1cc(Nc2cc(Nc3cn(CCN4CCOCC4)cn3)n3ncc(C#N)c3n2)ccc1C | 63
65 | CC(=O)Nc1cc(Nc2cc(NC3CC3)n3ncc(C#N)c3n2)c(F)cc1C | 36
66 | CC(=O)Nc1cc(Nc2cc(NC3COC3)n3ncc(C#N)c3n2)ccc1Cl | < 4

Continued, values first:

Row | microsomal CLint [µL/min/mg] | Structure (SMILES)
67 | 30 | CC(=O)Nc1cc(Nc2cc(Nc3cn(CCN4CCCC4)cn3)n3ncc(C#N)c3n2)ccc1C
68 | 6 | CC(=O)Nc1cc(Nc2cc(NC3COC3)n3ncc(C#N)c3n2)c(F)cc1C
69 | 17 | CC(=O)Nc1cc(Nc2cc(NC3COC3)n3ncc(C#N)c3n2)ccc1C
70 | 17 | CC(=O)Nc1cc(Nc2cc(Nc3ccn(CCO)n3)n3ncc(C#N)c3n2)ccc1C
71 | 39 | CC(=O)Nc1cc(Nc2cc(NC3CC3)n3ncc(C#N)c3n2)ccc1C1CC1
72 | 19 | CC(=O)Nc1cc(Nc2cc(NC3CC3)n3ncc(C#N)c3n2)c(F)cc1C1CC1

Test system: not listed separately
Experiment: Cmax in po dosed rat
Format: ADME, organism-based
Parameters: route oral
Conditions: in vivo

Row | Structure (SMILES) | Cmax [µM]
73 | CC(=O)Nc1cc(Nc2cc(Nc3ccn(CCN4CCOCC4)n3)n3ncc(C#N)c3n2)ccc1C | < 0.1

Test system: not listed separately
Experiment: Fraction unbound in human plasma at 10 uM by equilibrium dialysis method
Format: ADME, cell-free
Conditions: not given

Row | Structure (SMILES) | fraction unbound at 10 µM
74 | CC(=O)Nc1cc(Nc2cc(NC3CCC3)n3ncc(C#N)c3n2)c(F)cc1C | 0.043
75 | CC(=O)Nc1cc(Nc2cc(NC3CC3)n3ncc(C#N)c3n2)c(F)cc1C | 0.13
76 | CC(=O)Nc1cc(Nc2cc(NC3COC3)n3ncc(C#N)c3n2)ccc1Cl | 0.12

Results, then the compound that gave them:

Row | fraction unbound at 10 µM | Structure (SMILES)
77 | 0.26 | CC(=O)Nc1cc(Nc2cc(NC3COC3)n3ncc(C#N)c3n2)c(F)cc1C
78 | 0.28 | CC(=O)Nc1cc(Nc2cc(NC3COC3)n3ncc(C#N)c3n2)ccc1C
79 | 0.02 | CC(=O)Nc1cc(Nc2cc(NC3CC3)n3ncc(C#N)c3n2)ccc1C1CC1
80 | 0.096 | CC(=O)Nc1cc(Nc2cc(NC3CC3)n3ncc(C#N)c3n2)c(F)cc1C1CC1
